ChEMBL document CHEMBL4145531, “Synthesis of novel Chlorin e6-curcumin conjugates as photosensitizers for photodynamic therapy against pancreatic carcinoma” (Eur J Med Chem, 2018)
Values belong to the compound of their own block, whether it stands above or below them.

Assays:
[1] = Solubility of the compound in 2% DMSO/98% de-ionized water at 7.7 uM; type: physicochemical; settings: buffer
[2] = Induction of singlet oxygen production in DMSO assessed as DPBF absorption intensity (reference value: 100%); type: functional
Method in brief: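 DPBF (50 µM in DMSO) was mixed with 1 µM photosensitizer in the dark. Samples were irradiated at 660 nm, 50 mW, 2 J/cm² for 40 s. Singlet oxygen was read as the decay of normalized DPBF absorbance at 418 nm relative to a DPBF-only control.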

[3] = Drug uptake in human AsPC1 cells at 5 uM by FACS analysis; type: ADME, cell-based; settings: aspc1, 5 µM, TDE = time-dependent effect
Method in brief: (§1)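 AsPC-1 cells (2 x 10^5) were seeded and kept in the dark at 37 °C for 24h. They were then incubated with 5 µM compound for 30 min to 24h. Cells were harvested by trypsin, washed three times in PBS and resuspended in PBS. Uptake was read as mean fluorescence intensity by FACS.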

[4] = Drug uptake in human AsPC1 cells at 5 uM after 3 to 24 hrs by FACS analysis; type: ADME, cell-based; settings: aspc1, 5 µM; method in brief: as §1
[5] = Dark toxicity in human AsPC1 cells assessed as reduction in cell viability after 72 hrs by MTT assay; type: cell-based
Method in brief: (§2)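 AsPC-1 cells were grown in RPMI-1640, and MIA PaCa-2 and PANC-1 in DMEM, each with 10% FBS and 1% penicillin/streptomycin. 5.0 x 10^3 cells were seeded and left overnight at 37 °C. They were exposed to 0-300 µM compound for 3h without laser irradiation, then held 72h in the dark at 37 °C, 5% CO₂. Viability was read by MTT.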

[6] = test system: ASPC1; test: Phototoxicity in human AsPC1 cells assessed as reduction in cell viability preincubated for 3 hrs followed by 9 J/cm2 laser light irradiation and measured after 72 hrs by MTT assay; type: functional, cell-based; settings: ASPC1, light or radiation study
Method in brief: (§3)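 Cells were seeded at 5.0 x 10^3 per well and incubated overnight at 37 °C. AsPC-1 was in RPMI-1640 and MIA PaCa-2/PANC-1 in DMEM, with 10% FBS. Cells took up compound for 3h, then received 660 nm laser light (50 mW, 9 J/cm²).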

[7] = Selectivity index, ratio of IC50 for dark toxicity in human AsPC1 cells to IC50 for phototoxicity in human AsPC1 cells; type: cell-based; settings: read-out: Ratio IC50
Method in brief: (§4)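 The ratio is the dark-toxicity IC50 over the phototoxicity IC50 in the same cell line, both from 72h MTT. The dark arm received no light. The photo arm was irradiated at 660 nm, 50 mW, 9 J/cm² after 3h compound exposure.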

[8] = Dark toxicity in human MIAPaCa2 cells assessed as reduction in cell viability after 72 hrs by MTT assay; type: cell-based, MIA PaCa-2; method in brief: as §2
[9] = test system: MIA PaCa-2; test: Phototoxicity in human MIAPaCa2 cells assessed as reduction in cell viability preincubated for 3 hrs followed by 9 J/cm2 laser light irradiation and measured after 72 hrs by MTT assay; type: functional, cell-based; settings: MIA PaCa-2, light or radiation study; method in brief: as §3
[10] = Selectivity index, ratio of IC50 for dark toxicity in human MIAPaCa2 cells to IC50 for phototoxicity in human MIAPaCa2 cells; type: cell-based, MIA PaCa-2; settings: read-out: Ratio IC50; method in brief: as §4
[11] = Dark toxicity in human PANC1 cells assessed as reduction in cell viability after 72 hrs by MTT assay; type: cell-based, PANC-1; method in brief: as §2
[12] = test system: PANC-1; test: Phototoxicity in human PANC1 cells assessed as reduction in cell viability preincubated for 3 hrs followed by 9 J/cm2 laser light irradiation and measured after 72 hrs by MTT assay; type: functional, cell-based; settings: PANC-1, light or radiation study; method in brief: as §3
[13] = Selectivity index, ratio of IC50 for dark toxicity in human PANC1 cells to IC50 for phototoxicity in human PANC1 cells; type: cell-based, PANC-1; settings: read-out: Ratio IC50; method in brief: as §4
[14] = Solubility of the compound in 2% DMSO/98% de-ionized water at 16 uM; type: physicochemical; settings: buffer

solubility [1]: Soluble | Drug uptake [3]: Tde | Drug uptake [4]: Active
Structure (SMILES): C=Cc1c(C)c2cc3nc(c(CC(=O)OC)c4[nH]c(cc5nc(cc1[nH]2)C(C)=C5CC)c(C)c4C(=O)NCCCOCCOCCOCCCNC(=O)CCCC(=O)Oc1ccc(/C=C/C(=O)CC(=O)/C=C/c2ccc(O)c(OC)c2)cc1OC)C(CCC(=O)OC)C3C (stereo unspecified)
Activity [2]: 12.3% | IC50 at 72 h [5]: 193 µM | IC50 [6]: 5.93 µM | selectivity ratio [7]: 32.5 | IC50 at 72 h [8]: > 300 µM | IC50 [9]: 4.64 µM | selectivity ratio [10]: > 64.7 | IC50 at 72 h [11]: > 300 µM | IC50 [12]: 15.7 µM | selectivity ratio [13]: > 19.1

Structure (SMILES): CN(C)c1ccc2nc3ccc(=[N+](C)C)cc-3sc2c1
Activity [2]: 33.9%

solubility [14]: Soluble | Drug uptake [3]: Tde
Structure (SMILES): C=Cc1c(C)c2cc3nc(c(CC(=O)O)c4[nH]c(cc5nc(cc1[nH]2)C(C)=C5CC)c(C)c4C(=O)O)C(CCC(=O)O)C3C (stereo unspecified)
Activity [2]: 9.88% | IC50 at 72 h [5]: 126 µM | IC50 [6]: 19.5 µM | selectivity ratio [7]: 6.45 | IC50 at 72 h [8]: 89 µM | IC50 [9]: 15.8 µM | selectivity ratio [10]: 5.61 | IC50 at 72 h [11]: 67 µM | IC50 [12]: 10.1 µM | selectivity ratio [13]: 6.6
